{"source": "ChEMBL document CHEMBL4689842", "about": "“EUbOPEN Chemogenomics Library wave 1” (2021)", "tested_on": "Fibroblast", "assay": "Multiplex assay against human fibroblast", "assay_type": "toxicity, cell-based", "procedure,_shortened": "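Live cells carried four stains from seeding: Hoechst33342, BioTracker Green Microtubule Cytoskeleton Dye, MitoTracker Red and Annexin V Alexa Fluor 680. They were imaged on a CQ1 microscope at 37°C and 5% CO2 after compound addition. Using CellPathfinder machine-learning gating, cells were split into Hoechst high-intensity objects or normal cells, normal cells into healthy, pyknosed or fragmented nuclei, and pyknosed cells into mitotic or apoptotic; tubulin, mitochondrial-mass and membrane-permeability phenotypes are per cents of healthy-nucleus cells.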", "key": {"[1]": {"conditions": "12 h, 1 µM, compound concentration 1 uM, replicate 1"}, "[2]": {"conditions": "12 h, 1 µM, compound concentration 1 uM, replicate 2"}, "[3]": {"conditions": "12 h, 10 µM, compound concentration 10 uM, replicate 1"}, "[4]": {"conditions": "12 h, 10 µM, compound concentration 10 uM, replicate 2"}, "[5]": {"conditions": "24 h, 1 µM, compound concentration 1 uM, replicate 1"}, "[6]": {"conditions": "24 h, 1 µM, compound concentration 1 uM, replicate 2"}, "[7]": {"conditions": "24 h, 10 µM, compound concentration 10 uM, replicate 1"}, "[8]": {"conditions": "24 h, 10 µM, compound concentration 10 uM, replicate 2"}}, "data": [{"smiles": "Cc1ccc2nc(NCCN)c3ncc(C)n3c2c1.O=C(O)C(F)(F)F.O=C(O)C(F)(F)F", "values": [{"measurement": "Population Apoptotic (%)", "setting": "[1]", "result": 78, "unit": "%"}, {"measurement": "Population Fragmented Nuclei (%)", "setting": "[1]", "result": 28, "unit": "%"}, {"measurement": "Population Healthy Nuclei (%)", "setting": "[1]", "result": 60, "unit": "%"}, {"measurement": "Population Hoechst High Intensity Objects (%)", "setting": "[1]", "result": 11, "unit": "%"}, {"measurement": "Population Membrane Permeable-Phenotype (%)", "setting": "[1]", "result": 5, "unit": "%"}, {"measurement": "Population Mitochondria Different-Phenotype (%)", "setting": "[1]", "result": 1, "unit": "%"}, {"measurement": "Population Mitotic Cells (%)", "setting": "[1]", "result": 21, "unit": "%"}, {"measurement": "Population Normal (%)", "setting": "[1]", "result": 88, "unit": "%"}, {"measurement": "Population Tubulin-Different-Phenotype (%)", "setting": "[1]", "result": 3, "unit": "%"}, {"measurement": "Total Cell Count", "setting": "[1]", "result": 243}, {"measurement": "Population Apoptotic (%)", "setting": "[2]", "result": 50, "unit": "%"}, {"measurement": "Population Fragmented Nuclei (%)", "setting": "[2]", "result": 65, "unit": "%"}, {"measurement": "Population Healthy Nuclei (%)", "setting": "[2]", "result": 23, "unit": "%"}, {"measurement": "Population Hoechst High Intensity Objects (%)", "setting": "[2]", "result": 51, "unit": "%"}, {"measurement": "Population Membrane Permeable-Phenotype (%)", "setting": "[2]", "result": 11, "unit": "%"}, {"measurement": "Population Mitochondria Different-Phenotype (%)", "setting": "[2]", "result": 22, "unit": "%"}, {"measurement": "Population Mitotic Cells (%)", "setting": "[2]", "result": 50, "unit": "%"}, {"measurement": "Population Normal (%)", "setting": "[2]", "result": 48, "unit": "%"}, {"measurement": "Population Pyknosed Nuclei (%)", "setting": "[2]", "result": 10, "unit": "%"}, {"measurement": "Population Tubulin-Different-Phenotype (%)", "setting": "[2]", "result": 11, "unit": "%"}, {"measurement": "Total Cell Count", "setting": "[2]", "result": 78}, {"measurement": "Population Apoptotic (%)", "setting": "[3]", "result": 76, "unit": "%"}, {"measurement": "Population Fragmented Nuclei (%)", "setting": "[3]", "result": 33, "unit": "%"}, {"measurement": "Population Healthy Nuclei (%)", "setting": "[3]", "result": 52, "unit": "%"}, {"measurement": "Population Hoechst High Intensity Objects (%)", "setting": "[3]", "result": 21, "unit": "%"}, {"measurement": "Population Membrane Permeable-Phenotype (%)", "setting": "[3]", "result": 5, "unit": "%"}, {"measurement": "Population Mitochondria Different-Phenotype (%)", "setting": "[3]", "result": 3, "unit": "%"}, {"measurement": "Population Mitotic Cells (%)", "setting": "[3]", "result": 23, "unit": "%"}, {"measurement": "Population Normal (%)", "setting": "[3]", "result": 78, "unit": "%"}, {"measurement": "Population Pyknosed Nuclei (%)", "setting": "[3]", "result": 13, "unit": "%"}, {"measurement": "Population Tubulin-Different-Phenotype (%)", "setting": "[3]", "result": 11, "unit": "%"}, {"measurement": "Total Cell Count", "setting": "[3]", "result": 309}, {"measurement": "Population Apoptotic (%)", "setting": "[4]", "result": 66, "unit": "%"}, {"measurement": "Population Fragmented Nuclei (%)", "setting": "[4]", "result": 57, "unit": "%"}, {"measurement": "Population Healthy Nuclei (%)", "setting": "[4]", "result": 26, "unit": "%"}, {"measurement": "Population Hoechst High Intensity Objects (%)", "setting": "[4]", "result": 36, "unit": "%"}, {"measurement": "Population Membrane Permeable-Phenotype (%)", "setting": "[4]", "result": 6, "unit": "%"}, {"measurement": "Population Mitochondria Different-Phenotype (%)", "setting": "[4]", "result": 33, "unit": "%"}, {"measurement": "Population Mitotic Cells (%)", "setting": "[4]", "result": 33, "unit": "%"}, {"measurement": "Population Normal (%)", "setting": "[4]", "result": 63, "unit": "%"}, {"measurement": "Population Pyknosed Nuclei (%)", "setting": "[4]", "result": 15, "unit": "%"}, {"measurement": "Population Tubulin-Different-Phenotype (%)", "setting": "[4]", "result": 46, "unit": "%"}, {"measurement": "Total Cell Count", "setting": "[4]", "result": 90}, {"measurement": "Population Apoptotic (%)", "setting": "[5]", "result": 64, "unit": "%"}, {"measurement": "Population Fragmented Nuclei (%)", "setting": "[5]", "result": 22, "unit": "%"}, {"measurement": "Population Healthy Nuclei (%)", "setting": "[5]", "result": 59, "unit": "%"}, {"measurement": "Population Hoechst High Intensity Objects (%)", "setting": "[5]", "result": 11, "unit": "%"}, {"measurement": "Population Membrane Permeable-Phenotype (%)", "setting": "[5]", "result": 4, "unit": "%"}, {"measurement": "Population Mitochondria Different-Phenotype (%)", "setting": "[5]", "result": 0, "unit": "%"}, {"measurement": "Population Mitotic Cells (%)", "setting": "[5]", "result": 35, "unit": "%"}, {"measurement": "Population Normal (%)", "setting": "[5]", "result": 88, "unit": "%"}, {"measurement": "Population Pyknosed Nuclei (%)", "setting": "[5]", "result": 17, "unit": "%"}, {"measurement": "Population Tubulin-Different-Phenotype (%)", "setting": "[5]", "result": 2, "unit": "%"}, {"measurement": "Total Cell Count", "setting": "[5]", "result": 253}, {"measurement": "Population Apoptotic (%)", "setting": "[6]", "result": 66, "unit": "%"}, {"measurement": "Population Fragmented Nuclei (%)", "setting": "[6]", "result": 64, "unit": "%"}, {"measurement": "Population Healthy Nuclei (%)", "setting": "[6]", "result": 27, "unit": "%"}, {"measurement": "Population Hoechst High Intensity Objects (%)", "setting": "[6]", "result": 43, "unit": "%"}, {"measurement": "Population Membrane Permeable-Phenotype (%)", "setting": "[6]", "result": 0, "unit": "%"}, {"measurement": "Population Mitochondria Different-Phenotype (%)", "setting": "[6]", "result": 20, "unit": "%"}, {"measurement": "Population Mitotic Cells (%)", "setting": "[6]", "result": 33, "unit": "%"}, {"measurement": "Population Normal (%)", "setting": "[6]", "result": 56, "unit": "%"}, {"measurement": "Population Pyknosed Nuclei (%)", "setting": "[6]", "result": 8, "unit": "%"}, {"measurement": "Population Tubulin-Different-Phenotype (%)", "setting": "[6]", "result": 0, "unit": "%"}, {"measurement": "Total Cell Count", "setting": "[6]", "result": 65}, {"measurement": "Population Apoptotic (%)", "setting": "[7]", "result": 81, "unit": "%"}, {"measurement": "Population Fragmented Nuclei (%)", "setting": "[7]", "result": 35, "unit": "%"}, {"measurement": "Population Healthy Nuclei (%)", "setting": "[7]", "result": 50, "unit": "%"}, {"measurement": "Population Hoechst High Intensity Objects (%)", "setting": "[7]", "result": 23, "unit": "%"}, {"measurement": "Population Membrane Permeable-Phenotype (%)", "setting": "[7]", "result": 5, "unit": "%"}, {"measurement": "Population Mitochondria Different-Phenotype (%)", "setting": "[7]", "result": 0, "unit": "%"}, {"measurement": "Population Mitotic Cells (%)", "setting": "[7]", "result": 18, "unit": "%"}, {"measurement": "Population Normal (%)", "setting": "[7]", "result": 76, "unit": "%"}, {"measurement": "Population Pyknosed Nuclei (%)", "setting": "[7]", "result": 13, "unit": "%"}, {"measurement": "Population Tubulin-Different-Phenotype (%)", "setting": "[7]", "result": 3, "unit": "%"}, {"measurement": "Total Cell Count", "setting": "[7]", "result": 370}, {"measurement": "Population Apoptotic (%)", "setting": "[8]", "result": 77, "unit": "%"}, {"measurement": "Population Fragmented Nuclei (%)", "setting": "[8]", "result": 47, "unit": "%"}, {"measurement": "Population Healthy Nuclei (%)", "setting": "[8]", "result": 35, "unit": "%"}, {"measurement": "Population Hoechst High Intensity Objects (%)", "setting": "[8]", "result": 39, "unit": "%"}, {"measurement": "Population Membrane Permeable-Phenotype (%)", "setting": "[8]", "result": 15, "unit": "%"}, {"measurement": "Population Mitochondria Different-Phenotype (%)", "setting": "[8]", "result": 15, "unit": "%"}, {"measurement": "Population Mitotic Cells (%)", "setting": "[8]", "result": 22, "unit": "%"}, {"measurement": "Population Normal (%)", "setting": "[8]", "result": 60, "unit": "%"}, {"measurement": "Population Pyknosed Nuclei (%)", "setting": "[8]", "result": 16, "unit": "%"}, {"measurement": "Population Tubulin-Different-Phenotype (%)", "setting": "[8]", "result": 52, "unit": "%"}, {"measurement": "Total Cell Count", "setting": "[8]", "result": 88}]}]}
